Screening results from PubChem BioAssay.
Sampled rows, rich in hits. Any-hit rate of the full collection: about 1.8%.
Apaf-1 inh: blocks human Apaf-1 apoptosome activity; reconstituted apoptosome caspase-3 activity, DEVD-Rh110 fluorescence; O14727; actives 0.71% (n = 330,000); inhibition, % at 20 µM; AID 489030; active means inhibition of at least 40% at 20 µM;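 further: plate controls were DMSO wells for no effect and DEVD-CHO caspase inhibitor wells for full effect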
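Assay system – apoptosome proteins · Medium – Hepes buffer, pH 7.5 · Also added – cytochrome c with DEVD-Rh110 · Timing – 30 min compound preincubation, 50 min activation, room temperature · Detection – Rh110 fluorescence, excitation 480 nm, emission 540 nm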
TDP2 absorb: blocks human TDP2 phosphodiesterase activity. O95551. recombinant TDP2, T5PNP hydrolysis, p-nitrophenol absorbance 415 nm. inhibition, % at 12.8 µM. actives 0.34% (n = 370,000). AID 720702;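 active means inhibition above the mean of all tested compounds plus 3 SD, set per campaign, cut at about 25% in these data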;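 further: 0% = DMSO with enzyme and 100% = buffer with substrate but no TDP2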
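test system = human TDP2 enzyme | input = TDP2 enzyme at 120 nM final | medium = 50 mM Tris-HCl pH 7.5 with Mg2+, KCl, DTT, BSA | also added = T5PNP substrate, 5 mM | times = 2 h at 37 °C | technique = epi absorbance | benchmarks = high control without enzyme, low control DMSO plus TDP2 | replication = each compound tested once, singlicate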
GSTO1 counter: GSTO1 inhibition, counter-screen for RBBP9 inhibitors | inhibition, % at 5.96 µM | recombinant GSTO1, activity-based probe fluorescence polarization | actives 1.1% (n = 300,000);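 active means inhibition above the campaign mean inhibition plus 3 SD, cut at about 35% in these data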;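 further: 0% = GSTO1-1 with DMSO and 100% = wells lacking GSTO1-1 enzyme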
PAD4 FP inh: PAD4 (human) enzyme inhibition | inhibition, % at 6.36 µM | recombinant PAD4, RCA probe fluorescence polarization | actives 0.41% (n = 330,000);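 active means percent inhibition above a cutoff equal to the mean of all tested compounds plus 3 SD, cut at about 15% in these data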;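 further: 0% = PAD4 with RCA probe and DMSO and 100% = probe without PAD4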
Target sequence (Q9UM07 whole entry, looked up): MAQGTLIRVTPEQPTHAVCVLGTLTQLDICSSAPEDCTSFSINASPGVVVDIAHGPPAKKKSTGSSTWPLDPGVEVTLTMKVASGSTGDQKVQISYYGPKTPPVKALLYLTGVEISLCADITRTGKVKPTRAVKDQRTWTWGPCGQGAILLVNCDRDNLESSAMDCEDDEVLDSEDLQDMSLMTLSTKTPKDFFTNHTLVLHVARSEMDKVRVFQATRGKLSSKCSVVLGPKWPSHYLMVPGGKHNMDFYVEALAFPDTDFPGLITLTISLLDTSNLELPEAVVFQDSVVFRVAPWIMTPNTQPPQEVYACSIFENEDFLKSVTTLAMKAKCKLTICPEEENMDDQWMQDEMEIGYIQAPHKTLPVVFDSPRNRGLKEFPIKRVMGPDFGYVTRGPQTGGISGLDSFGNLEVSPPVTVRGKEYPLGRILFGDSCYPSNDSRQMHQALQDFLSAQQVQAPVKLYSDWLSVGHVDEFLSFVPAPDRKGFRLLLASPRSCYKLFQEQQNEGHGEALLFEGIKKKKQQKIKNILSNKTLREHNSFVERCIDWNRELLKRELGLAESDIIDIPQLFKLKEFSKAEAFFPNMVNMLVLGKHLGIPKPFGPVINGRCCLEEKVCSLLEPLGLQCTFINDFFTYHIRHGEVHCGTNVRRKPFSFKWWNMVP
CTSL1 counter: counter-screen for PFM18AAP inhibitors: inhibitors of F. hepatica cathepsin L1; recombinant F. hepatica cathepsin L1, Z-Leu-Arg-MCA fluorescence; actives 0.49% (n = 300,000); inhibition, % at 5.96 µM;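 active means inhibition above the mean of all tested compounds plus 3 SD, set per screening campaign, cut at about 17% in these data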;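 further: 0% = plate median of test compound wells and 100% = 1 µM Z-Phe-Ala-diazomethylketone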
Starred values were filed as active, the others as inactive.

Screening CCN(CC)CCOC(=O)c1ccc(N/C=C(/C#N)c2nc(-c3ccc(OC)cc3)cs2)cc1 returned Apaf-1 inh 35, TDP2 absorb 5, GSTO1 counter -12, PAD4 FP inh 0 and CTSL1 counter 6.
`Cc1ccc(C(=O)C2CCN(CC(=O)N3CCCC3)CC2)cc1` gave TDP2 absorb -1.
COC(=O)c1cc(OC)cc(O)c1C(=O)c1c(O)cc(C)cc1O was read as Apaf-1 inh -8, TDP2 absorb 14, GSTO1 counter 12, PAD4 FP inh 4 and CTSL1 counter 52*.
For COc1ccc(S(=O)(=O)c2ccc(O)cc2)cc1 the results were Apaf-1 inh 0, TDP2 absorb -12, GSTO1 counter 4, PAD4 FP inh 1 and CTSL1 counter 1.
`CC(C)C[C@@H]1COc2cc(Br)ccc2S(=O)(=O)N1Cc1cn(Cc2ccc(Cl)cc2)nn1` gave TDP2 absorb -6.
For Cc1nc(S(=O)(=O)c2ccc(Cl)cc2)c(NCc2ccccc2)o1 the results were Apaf-1 inh -4, TDP2 absorb -9, GSTO1 counter 5, PAD4 FP inh -7 and CTSL1 counter 28*.
For CCNC(=O)OC[C@H]1O[C@H](C#Cc2ccc(C(C)(C)C)cc2)C=C[C@H]1OC(C)=O the results were TDP2 absorb 2.
For COc1cccc(CNC(=O)[C@H]2CCCN2C(=O)[C@H]2CCCN2C(=O)c2cccs2)c1 the results were TDP2 absorb 1.
For CCOC(=O)c1c(C)oc2c1c(C=NCc1ccccn1)c(O)c1ccccc12 the results were TDP2 absorb 30*.
Screening COC(=O)C1CN(Cc2ccccc2)CCS(=O)(=O)N1Cc1cn(Cc2ccc(F)cc2)nn1 (stereo not given) returned TDP2 absorb -4.
For Nc1c(/C=C2/C=CC(=O)C(O)=C2)c(=O)nc2sc(CC(=O)N3CCCC3)nn12 the results were Apaf-1 inh 3, TDP2 absorb 0, GSTO1 counter 27, PAD4 FP inh 3 and CTSL1 counter 3.
`CC(C)C[C@H](N)c1nnc(S(=O)(=O)Cc2ccc(F)cc2)o1` gave Apaf-1 inh -6, GSTO1 counter 0, PAD4 FP inh -2 and CTSL1 counter 54*.
For CC1(C)CC(=O)N(CC(=O)N2CCN(c3ccc(F)cc3)CC2)c2ccccc2S1(=O)=O the results were TDP2 absorb 7.
For Cc1ccc(S(=O)(=O)N2CN(Cc3ccco3)c3nc4ccccc4nc32)cc1 the results were Apaf-1 inh 16, TDP2 absorb 11, GSTO1 counter 11, PAD4 FP inh 16* and CTSL1 counter 3.
Cc1ccc2[nH]c3c(c2c1)CN(C(=O)CN1CCCCC1)CC3 was read as Apaf-1 inh -16, TDP2 absorb 5, GSTO1 counter 4, PAD4 FP inh -5 and CTSL1 counter 2.
CCCCNC(=O)OC1CCC12CCC(c1ccccc1)CC2 (stereo not given) was read as TDP2 absorb 2.
`CCC[C@H]1[C@@H](OC(=O)NCc2cccc(Cl)c2)CC[C@@]23CCCN2C(=O)CCC[C@@H]13` gave TDP2 absorb -3.
`O=C(NC1CCC1)O[C@H]1CC[C@@]23CCCN2C(=O)CCC[C@H]3C1` gave TDP2 absorb -6.
`O=C(COC(=O)c1ccc([N+](=O)[O-])s1)NCc1ccccc1` gave Apaf-1 inh 19, TDP2 absorb 10, GSTO1 counter 42*, PAD4 FP inh -1 and CTSL1 counter 57*.
Screening CC(=O)c1ccc(C(=O)Nc2nnc(-c3ccc(Cl)cc3)o2)cc1 returned Apaf-1 inh 7, TDP2 absorb -2, GSTO1 counter -3, PAD4 FP inh -1 and CTSL1 counter -1.
Cc1cc(NS(=O)(=O)c2ccc(NC(=O)CSc3nnc(-c4ccco4)n3-c3ccc(Cl)cc3)cc2)nc(C)n1 was read as TDP2 absorb -6.
For Cc1ccc(C(=O)C2=C(O)C(=O)N(Cc3ccco3)C2c2cccc(Br)c2)o1 (stereo not given) the results were Apaf-1 inh 5, TDP2 absorb -10, GSTO1 counter -5, PAD4 FP inh -8 and CTSL1 counter 18*.
Oc1oc(-c2cccc3ccccc23)nc1/C=N/c1nccs1 was read as Apaf-1 inh 12, TDP2 absorb 1, GSTO1 counter -5, PAD4 FP inh -1 and CTSL1 counter 22*.
`CCNc1nc(N)c([N+](=O)[O-])c(Nc2cccc(Cl)c2)n1` gave TDP2 absorb 4.
For CCc1ccc(Nc2ccc3nonc3c2[N+](=O)[O-])cc1 the results were Apaf-1 inh -15, TDP2 absorb -11, GSTO1 counter 4, PAD4 FP inh -5 and CTSL1 counter 1.
For COC(=O)NC(NS(=O)(=O)c1ccccc1)(C(=O)OC)C(F)(F)F (stereo not given) the results were Apaf-1 inh -5, TDP2 absorb 1, GSTO1 counter 36*, PAD4 FP inh -1 and CTSL1 counter 2.
Nc1c(/C=C2/C=CC(=O)C(O)=C2)c(=O)nc2sc(CC(=O)N3CCCCC3)nn12 was read as Apaf-1 inh 4, TDP2 absorb -13, GSTO1 counter 41*, PAD4 FP inh 3 and CTSL1 counter 1.
Screening CNC(C#Cc1ccccc1)c1ccccc1C(F)(F)F (stereo not given) returned TDP2 absorb 2.
`Nc1nc(CCl)nc(N(c2ccccc2)c2ccccc2)n1` gave Apaf-1 inh 4, TDP2 absorb 14, GSTO1 counter 78*, PAD4 FP inh -1 and CTSL1 counter -2.
For Cn1nc(C(=O)Nc2ccc(Br)cc2)cc1C(=O)Nc1ccc(Br)cc1 the results were Apaf-1 inh 2, TDP2 absorb -5, GSTO1 counter 2, PAD4 FP inh 1 and CTSL1 counter 2.
Screening Cc1nc(Nc2cnc(/C=C/c3cc(C(=O)Nc4cccc(C(F)(F)F)c4)ccc3C)cn2)cc(N2CCNCC2)n1 returned Apaf-1 inh 75*, GSTO1 counter -32, PAD4 FP inh -8 and CTSL1 counter 4.
COc1ccc(C(=O)CSc2nnc(-c3cccs3)o2)cc1OC was read as TDP2 absorb 8.
For O=C1OC(Nc2ncccn2)c2ccccc21 (stereo not given) the results were Apaf-1 inh 1, TDP2 absorb 1, GSTO1 counter 1, PAD4 FP inh 7 and CTSL1 counter -3.
For CC(c1ccccc1)N1CC[C@H]2C=CC[C@@H](C(=O)Nc3cccc(Cl)c3)[C@H]2C1=O (stereo not given in full) the results were TDP2 absorb 1.
